Reference: article PMC4607264 (Developmental and comparative immunology, 2014)
Converted amounts (≈) assume the structure as drawn.

Target: DlRBL (Dicentrarchus labrax rhamnose-binding lectin) (Dicentrarchus labrax, UniProt A0A8P4K6Y8)
Assay: inhibition of hemagglutination of rabbit erythrocytes by purified lectin
Format: biochemical
Conditions: TBS pH 7.4, 5 mM CaCl2; 1% rabbit erythrocytes
How it was run: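 Purified lectin (250 μg/ml stock, dialysed in TBS) was serially 2-fold diluted in TBS with 0.1% gelatin. Inhibitor series of monosaccharides, disaccharides and yeast mannan were used at decreasing concentrations starting from 100 mM. Rabbit erythrocytes were washed three times in PBS and suspended at 1% in TBS-gelatin, then added in equal volume. Agglutination was scored after 1 h at 37°C.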

OC[C@H]1OC(O)[C@H](O)[C@@H](O)[C@H]1O (stereo partly drawn) [D-galactose]
Minimum inhibitory concentration: 70.0 mM (≈ 12.6 mg/mL)
